# In ChEMBL document CHEMBL6134769, “Discovery of N-substituted-2-oxoindolin benzoylhydrazines as c-MET/SMO modulators in EGFRi-resistant non-small cell lung cancer” (RSC Med Chem, 2025):
# Calls of active or inactive are those of the source. No cut-off for these calls is given here.
# Legend:
# [1] = biological target: Angiopoietin-1 receptor (Homo sapiens) (UniProt Q02763); experiment: Inhibition of human N-terminal GST-fused TIE2 cytoplasmic domain (771 to 1124 (end)residues) expressed in baculovirus expression system at 20 uM measured after 1 hr in presence of peptide substrate and ATP by off-chip mobility shift assay relative to control
# Method in brief: (§1)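 Off-chip mobility shift assay. Product and substrate peptides were separated; activity was taken as P/(P+S). Complete reaction was set as 0% inhibition and enzyme-free background as 100%. Run in triplicate, mean ± SD.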
# [2] = biological target: Tyrosine-protein kinase Lck (Homo sapiens) (UniProt P06239); experiment: Inhibition of human full-length N-terminal GST-fused LCK (1 to 509 (end)residues) expressed in baculovirus expression system at 20 uM measured after 1 hr in presence of peptide substrate and ATP by off-chip mobility shift assay relative to control; method in brief: as §1
# Chain of Tyrosine-protein kinase Lck (Homo sapiens) (P06239 2-509 limits assumed): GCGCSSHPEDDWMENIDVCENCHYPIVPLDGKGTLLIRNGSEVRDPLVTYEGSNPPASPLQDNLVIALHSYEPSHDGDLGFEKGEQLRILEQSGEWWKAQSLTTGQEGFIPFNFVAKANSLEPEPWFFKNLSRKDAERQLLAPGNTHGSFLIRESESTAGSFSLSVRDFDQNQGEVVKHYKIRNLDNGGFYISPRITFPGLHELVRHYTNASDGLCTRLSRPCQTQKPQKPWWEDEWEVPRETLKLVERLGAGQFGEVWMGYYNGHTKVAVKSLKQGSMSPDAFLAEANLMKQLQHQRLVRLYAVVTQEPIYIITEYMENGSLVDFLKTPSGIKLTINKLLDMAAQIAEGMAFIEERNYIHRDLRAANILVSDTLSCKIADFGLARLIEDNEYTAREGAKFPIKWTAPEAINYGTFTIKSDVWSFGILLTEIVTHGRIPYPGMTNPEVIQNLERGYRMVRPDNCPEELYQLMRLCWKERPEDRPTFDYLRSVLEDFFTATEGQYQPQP
# [3] = Antiproliferative activity against human PC9-OR cells assessed as reduction in cell viability measured after 72 hrs by MTS assay
# [4] = species on record: Homo sapiens; experiment: Inhibition of human full-length N-terminal His-tagged ABL (2 to 1130 (end)residues) expressed in baculovirus expression system at 20 uM measured after 1 hr in presence of peptide substrate and ATP by off-chip mobility shift assay relative to control; method in brief: as §1
# [5] = biological target: Fibroblast growth factor receptor 1 (Homo sapiens) (UniProt P11362); experiment: Inhibition of human N-terminal GST-fused FGFR1 cytoplasmic domain (398 to 822 (end)residues) expressed in baculovirus expression system at 20 uM measured after 1 hr in presence of peptide substrate and ATP by off-chip mobility shift assay relative to control; method in brief: as §1
# Chain of Fibroblast growth factor receptor 1 (Homo sapiens) (P11362 22-822 limits assumed): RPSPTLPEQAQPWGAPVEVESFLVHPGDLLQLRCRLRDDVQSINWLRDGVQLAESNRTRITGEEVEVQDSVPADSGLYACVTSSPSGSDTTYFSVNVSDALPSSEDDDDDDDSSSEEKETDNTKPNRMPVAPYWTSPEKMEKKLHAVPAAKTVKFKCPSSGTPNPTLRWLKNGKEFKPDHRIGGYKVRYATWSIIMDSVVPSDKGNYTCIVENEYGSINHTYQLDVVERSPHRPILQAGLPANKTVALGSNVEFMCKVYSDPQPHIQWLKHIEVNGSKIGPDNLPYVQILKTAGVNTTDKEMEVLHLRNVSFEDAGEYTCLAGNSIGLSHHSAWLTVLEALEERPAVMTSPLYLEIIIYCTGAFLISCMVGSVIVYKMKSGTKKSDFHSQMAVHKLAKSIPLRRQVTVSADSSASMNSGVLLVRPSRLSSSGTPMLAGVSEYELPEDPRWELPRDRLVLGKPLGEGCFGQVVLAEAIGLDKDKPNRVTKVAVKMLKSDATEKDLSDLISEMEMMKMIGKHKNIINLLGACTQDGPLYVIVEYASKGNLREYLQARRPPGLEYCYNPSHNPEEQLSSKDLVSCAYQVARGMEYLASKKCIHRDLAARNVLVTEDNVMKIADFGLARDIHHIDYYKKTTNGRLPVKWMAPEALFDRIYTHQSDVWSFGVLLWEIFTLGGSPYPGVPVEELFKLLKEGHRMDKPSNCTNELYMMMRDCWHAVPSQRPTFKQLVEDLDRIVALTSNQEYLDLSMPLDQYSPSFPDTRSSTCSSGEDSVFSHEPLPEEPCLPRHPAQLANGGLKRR
# [6] = biological target: T1, Tyrosine-protein kinase JAK3 (Homo sapiens) (UniProt P52333); experiment: Inhibition of human N-terminal His-tagged JAK3 catalytic domain (795 to 1124 (end)residues) expressed in baculovirus expression system at 20 uM measured after 1 hr in presence of peptide substrate and ATP by off-chip mobility shift assay relative to control; method in brief: as §1
# T1 sequence (whole entry): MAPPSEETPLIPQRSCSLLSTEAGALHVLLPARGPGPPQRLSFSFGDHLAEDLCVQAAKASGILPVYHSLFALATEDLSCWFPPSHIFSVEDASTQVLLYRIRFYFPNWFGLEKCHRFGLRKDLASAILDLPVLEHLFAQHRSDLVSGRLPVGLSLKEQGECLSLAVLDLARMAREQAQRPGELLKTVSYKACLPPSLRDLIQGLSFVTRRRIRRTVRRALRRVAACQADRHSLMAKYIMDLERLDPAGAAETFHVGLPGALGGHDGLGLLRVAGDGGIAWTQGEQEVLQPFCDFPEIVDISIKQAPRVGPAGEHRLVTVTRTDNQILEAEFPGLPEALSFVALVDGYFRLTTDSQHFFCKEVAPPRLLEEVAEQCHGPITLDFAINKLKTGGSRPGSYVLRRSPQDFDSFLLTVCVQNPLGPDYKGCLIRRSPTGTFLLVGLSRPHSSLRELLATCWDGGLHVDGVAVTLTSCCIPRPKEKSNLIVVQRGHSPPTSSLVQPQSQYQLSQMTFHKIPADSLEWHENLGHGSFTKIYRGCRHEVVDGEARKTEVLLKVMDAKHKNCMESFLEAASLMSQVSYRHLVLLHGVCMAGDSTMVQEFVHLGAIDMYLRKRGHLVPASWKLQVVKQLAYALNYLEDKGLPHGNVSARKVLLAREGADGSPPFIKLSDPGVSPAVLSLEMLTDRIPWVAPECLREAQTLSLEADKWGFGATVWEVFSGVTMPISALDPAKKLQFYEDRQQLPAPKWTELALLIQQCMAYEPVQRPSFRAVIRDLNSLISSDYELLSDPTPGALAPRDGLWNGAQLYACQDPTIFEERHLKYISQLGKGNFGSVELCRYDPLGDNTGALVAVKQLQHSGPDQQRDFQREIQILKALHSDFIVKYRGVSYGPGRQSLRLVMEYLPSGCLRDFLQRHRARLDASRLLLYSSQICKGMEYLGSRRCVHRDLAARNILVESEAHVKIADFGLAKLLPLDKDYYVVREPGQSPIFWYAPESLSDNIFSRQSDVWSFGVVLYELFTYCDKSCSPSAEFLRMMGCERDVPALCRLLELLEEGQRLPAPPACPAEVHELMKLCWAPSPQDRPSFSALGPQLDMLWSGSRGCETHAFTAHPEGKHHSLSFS
# [7] = biological target: T2, Protein smoothened (Homo sapiens, UniProt Q99835); experiment: Inhibition of SMO in human PC9-OR cells assessed as reduction in GLI1 expression at antiproliferative IC50 measured after 72 hrs by Western blot analysis; format: functional, cell-based
# [8] = biological target: High affinity nerve growth factor receptor (Homo sapiens) (UniProt P04629); experiment: Inhibition of human N-terminal GST-fused TRKA cytoplasmic domain (436 to 790 (end)residues) expressed in baculovirus expression system at 20 uM measured after 1 hr in presence of peptide substrate and ATP by off-chip mobility shift assay relative to control; method in brief: as §1
# Chain of High affinity nerve growth factor receptor (Homo sapiens) (P04629 33-796 limits assumed): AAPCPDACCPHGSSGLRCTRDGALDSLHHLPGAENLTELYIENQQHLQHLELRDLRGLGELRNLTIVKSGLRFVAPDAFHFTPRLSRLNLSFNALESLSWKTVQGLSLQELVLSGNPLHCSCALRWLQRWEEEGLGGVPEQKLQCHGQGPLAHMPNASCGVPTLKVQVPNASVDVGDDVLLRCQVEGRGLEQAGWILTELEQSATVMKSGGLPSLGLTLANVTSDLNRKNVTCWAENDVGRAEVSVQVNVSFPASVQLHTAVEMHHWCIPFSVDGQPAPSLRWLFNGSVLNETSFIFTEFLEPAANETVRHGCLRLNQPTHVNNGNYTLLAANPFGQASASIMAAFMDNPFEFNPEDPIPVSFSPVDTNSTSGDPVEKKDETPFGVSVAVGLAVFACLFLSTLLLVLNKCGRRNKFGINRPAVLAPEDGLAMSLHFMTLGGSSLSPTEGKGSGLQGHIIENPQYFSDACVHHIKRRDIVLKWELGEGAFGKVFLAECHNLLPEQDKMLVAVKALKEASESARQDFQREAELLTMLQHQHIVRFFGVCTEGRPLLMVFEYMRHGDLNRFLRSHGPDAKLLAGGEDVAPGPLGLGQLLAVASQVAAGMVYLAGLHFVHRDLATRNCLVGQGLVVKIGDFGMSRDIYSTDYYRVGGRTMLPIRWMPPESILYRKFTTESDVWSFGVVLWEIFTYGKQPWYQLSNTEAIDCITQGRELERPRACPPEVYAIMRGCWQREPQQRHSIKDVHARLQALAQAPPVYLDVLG
# [9] = biological target: Protein-tyrosine kinase 2-beta (Homo sapiens) (UniProt Q14289); experiment: Inhibition of human full-length N-terminal GST-fused PYK2 (1 to 967 (end)residues) expressed in baculovirus expression system at 20 uM measured after 1 hr in presence of peptide substrate and ATP by off-chip mobility shift assay relative to control; method in brief: as §1
# [10] = biological target: Insulin-like growth factor 1 receptor (Homo sapiens) (UniProt P08069); experiment: Inhibition of human N-terminal GST-fused IGF1R cytoplasmic domain (959 to 1367 (end)residues) expressed in baculovirus expression system at 20 uM measured after 1 hr in presence of peptide substrate and ATP by off-chip mobility shift assay relative to control; method in brief: as §1
# Chain of Insulin-like growth factor 1 receptor (Homo sapiens) (P08069 31-736 limits assumed): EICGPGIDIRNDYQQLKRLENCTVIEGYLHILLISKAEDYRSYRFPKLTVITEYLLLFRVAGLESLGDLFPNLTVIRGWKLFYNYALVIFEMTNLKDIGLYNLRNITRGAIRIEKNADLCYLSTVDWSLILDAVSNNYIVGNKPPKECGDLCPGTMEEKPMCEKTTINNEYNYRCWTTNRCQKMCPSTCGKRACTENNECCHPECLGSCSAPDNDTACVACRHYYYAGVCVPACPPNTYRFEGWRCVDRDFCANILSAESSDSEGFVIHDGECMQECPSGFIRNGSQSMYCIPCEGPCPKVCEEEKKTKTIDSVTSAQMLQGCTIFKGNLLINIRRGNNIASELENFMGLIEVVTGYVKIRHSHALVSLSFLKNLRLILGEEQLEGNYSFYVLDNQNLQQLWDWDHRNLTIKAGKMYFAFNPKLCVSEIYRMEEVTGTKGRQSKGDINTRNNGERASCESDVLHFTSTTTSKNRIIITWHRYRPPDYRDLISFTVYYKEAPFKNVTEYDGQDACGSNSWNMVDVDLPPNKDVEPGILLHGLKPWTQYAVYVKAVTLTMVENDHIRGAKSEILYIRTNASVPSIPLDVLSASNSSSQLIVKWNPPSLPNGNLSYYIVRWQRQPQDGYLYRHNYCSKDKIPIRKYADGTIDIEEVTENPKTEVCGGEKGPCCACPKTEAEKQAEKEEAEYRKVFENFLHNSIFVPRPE
# Chain of Insulin-like growth factor 1 receptor (Homo sapiens) (P08069 741-1367 limits assumed): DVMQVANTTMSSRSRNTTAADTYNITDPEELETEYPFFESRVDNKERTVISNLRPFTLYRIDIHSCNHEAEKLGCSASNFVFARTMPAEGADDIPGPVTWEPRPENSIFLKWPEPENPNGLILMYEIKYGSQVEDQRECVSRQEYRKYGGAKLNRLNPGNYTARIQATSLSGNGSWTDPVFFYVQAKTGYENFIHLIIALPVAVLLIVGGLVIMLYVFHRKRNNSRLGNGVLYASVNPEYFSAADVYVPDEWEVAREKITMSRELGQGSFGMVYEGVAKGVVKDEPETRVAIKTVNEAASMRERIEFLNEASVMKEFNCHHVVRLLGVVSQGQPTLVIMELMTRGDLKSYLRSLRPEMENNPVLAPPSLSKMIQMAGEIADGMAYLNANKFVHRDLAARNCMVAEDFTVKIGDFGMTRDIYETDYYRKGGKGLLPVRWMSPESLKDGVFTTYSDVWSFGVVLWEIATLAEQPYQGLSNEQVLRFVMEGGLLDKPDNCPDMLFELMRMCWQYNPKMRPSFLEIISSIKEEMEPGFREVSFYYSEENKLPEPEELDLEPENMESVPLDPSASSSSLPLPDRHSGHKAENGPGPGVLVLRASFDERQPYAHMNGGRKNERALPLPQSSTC
# [11] = biological target: T2, Protein smoothened; experiment: Displacement of [3H]-cyclopamine from SMO receptor (unknown origin) expressed in HEK293T cell membranes measured after 4 hrs by liquid scintillation spectrometry.; set-up: species or system Cell membrane
# Method in brief: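 Incubation of 15 μg HEK293T-WT SMO membranes (Kd 20 nM, Bmax 6.2 pmol/mg) with 25 nM [3H]-cyclopamine and varied compound, 4 h at RT, in 50 mM HEPES, 5 mM MgCl2, 0.02% BSA. Nonspecific binding was taken with 25 μM compound plus vismodegib. Bound ligand was separated on PEI-soaked GF/C filters, washed with ice-cold PBS/0.01% Triton X-100, and counted by scintillation; IC50 converted to Ki by Cheng–Prusoff.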
# [12] = Antiproliferative activity against human HCC827 Gefitinib-resistant (GR) cells assessed as reduction in cell viability measured after 72 hrs by MTS assay
# [13] = biological target: Tyrosine-protein kinase SYK (Homo sapiens) (UniProt P43405); experiment: Inhibition of human full-length N-terminal GST-fused SYK (1 to 635 (end)residues) expressed in baculovirus expression system at 20 uM measured after 1 hr in presence of peptide substrate and ATP by off-chip mobility shift assay relative to control; method in brief: as §1
# [14] = biological target: Ephrin type-A receptor 2 (Homo sapiens) (UniProt P29317); experiment: Inhibition of EPHA2 (unknown origin) at 20 uM measured after 1 hr in presence of peptide substrate and ATP by off-chip mobility shift assay relative to control; method in brief: as §1
# Chain of Ephrin type-A receptor 2 (Homo sapiens) (P29317 whole entry): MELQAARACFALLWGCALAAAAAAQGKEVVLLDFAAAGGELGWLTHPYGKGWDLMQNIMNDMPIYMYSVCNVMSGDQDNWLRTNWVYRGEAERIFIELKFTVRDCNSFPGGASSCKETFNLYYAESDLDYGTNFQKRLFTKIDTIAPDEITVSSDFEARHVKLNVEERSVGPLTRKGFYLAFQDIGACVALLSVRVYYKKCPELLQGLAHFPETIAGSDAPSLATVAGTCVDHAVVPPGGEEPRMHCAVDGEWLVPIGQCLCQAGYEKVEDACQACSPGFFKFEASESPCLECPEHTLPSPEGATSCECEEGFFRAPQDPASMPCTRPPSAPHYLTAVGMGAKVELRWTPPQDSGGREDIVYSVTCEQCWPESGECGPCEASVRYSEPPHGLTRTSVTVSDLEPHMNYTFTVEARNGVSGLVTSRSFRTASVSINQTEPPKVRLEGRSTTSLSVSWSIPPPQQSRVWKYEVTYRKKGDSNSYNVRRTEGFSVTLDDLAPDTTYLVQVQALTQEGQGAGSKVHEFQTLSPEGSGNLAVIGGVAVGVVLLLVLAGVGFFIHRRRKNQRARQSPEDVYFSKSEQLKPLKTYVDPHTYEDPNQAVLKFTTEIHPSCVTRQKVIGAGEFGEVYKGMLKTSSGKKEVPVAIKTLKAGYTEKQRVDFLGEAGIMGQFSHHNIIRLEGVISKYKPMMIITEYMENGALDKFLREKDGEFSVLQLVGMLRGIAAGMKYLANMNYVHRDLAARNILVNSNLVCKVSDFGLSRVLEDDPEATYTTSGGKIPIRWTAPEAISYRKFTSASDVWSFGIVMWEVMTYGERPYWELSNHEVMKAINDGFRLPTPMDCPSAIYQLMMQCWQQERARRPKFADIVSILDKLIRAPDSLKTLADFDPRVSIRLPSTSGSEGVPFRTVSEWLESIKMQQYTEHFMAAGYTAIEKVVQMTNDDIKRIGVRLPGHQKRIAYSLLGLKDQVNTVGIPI
inhibition [1] [%],inhibition [2] [%],inhibition [4] [%],inhibition [5] [%],inhibition [6] [%],inhibition [7],inhibition [8] [%],inhibition [9] [%],inhibition [10] [%],Ki [11] [nM],inhibition [13] [%],inhibition [14] [%],SMILES,IC50 [3] [nM],IC50 [12] [nM]
93.1,84.8,74.9,91.7,83.8,Active,80,49.9,80.2,185,91.9,95,Cc1ccc(NC(=O)CN2C(=O)/C(=N\NC(=O)c3cc(Br)ccc3O)c3ccccc32)cc1,9510,10700
76.7,69.3,63.5,71.4,72.4,Active,64.3,48.5,54,11,54.1,69.2,Cc1ccc(NC(=O)CN2C(=O)/C(=N\NC(=O)c3cc(Br)ccc3O)c3ccc(Br)cc32)cc1,2080,4340
89.5,66.8,67.9,81.6,78.9,Active,65.9,45.1,66,9,89.7,71.5,O=C(CN1C(=O)/C(=N\NC(=O)c2cc(Br)ccc2O)c2c(Br)cccc21)Nc1ccc([N+](=O)[O-])cc1,4050,3520
76.7,71.5,,71.8,76.6,Active,66.9,49.7,55.3,28,49.4,62.5,Cc1ccc(NC(=O)CN2C(=O)/C(=N\NC(=O)c3cc(Br)ccc3O)c3ccc(Cl)cc32)cc1,2270,5160
